Assay results published in ChEMBL document CHEMBL4819012, “Discovery of novel 2-aryl-3-sulfonamido-pyridines (HoAns) as microtubule polymerization inhibitors with potent antitumor activities” (Eur J Med Chem, 2021).
The source made the active and inactive calls. No cut-off for these calls is given here.

Legend:
RKO [1] = assay: Induction of cell cycle arrest in human RKO cells assessed as reduction in Cyclin B1 expression at 0.5 to 1 uM measured after 24 hrs by western blot assay; assay type: functional, cell-based; details: dose 0.5-1 µM
Method in brief: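 RKO or SW620 cells (4×10^5–5×10^5 per well) exposed to 0.5 or 1 μM or DMSO for 24 h. Lysed in SDS loading buffer, boiled, run on 8–15% SDS-PAGE and moved to PVDF. Blocked in 5% milk, probed overnight at 4 °C with anti-Cdc2 or anti-cyclin B1 (1:1000), β-actin as reference. HRP secondary and ECL detection. Done at least three times.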

RKO [2] = assay: Induction of apoptosis in human RKO cells assessed as necrotic cells at 0.5 uM measured after 24 hrs by PI/Annexin V staining based flow cytometry assay (reference value: 0.01%); assay type: functional
SW-620 [3] = assay: Induction of apoptosis in human SW-620 cells assessed as increase in ROS levels at 0.25 uM measured after 24 hrs by DCFH-DA staining based flow cytometry method relative to control; assay type: functional
Method in brief: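 Cells at 5×10^5 per well exposed to 0.25 or 0.5 µM for 24 h, then loaded with 5 µM DCFH-DA in serum-free medium 30 min at 37 °C; washed, harvested, read by flow cytometry (ex 488/em 525 nm). ROS given as ratio of treated to control; at least three experiments.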

HUVEC = assay: Anti-vascular activity against human HUVEC cells assessed as inhibition of cell migration at 0.5 to 1 uM measured after 24 hrs by cell migration assay; assay type: functional, cell-based; details: dose 0.5-1 µM
SW-620 [4] = assay: Induction of apoptosis in human SW-620 cells assessed as early apoptotic cells at 0.5 uM measured after 24 hrs by PI/Annexin V staining based flow cytometry assay (reference value: 2.41%); assay type: functional
SW-620 [5] = assay: Induction of apoptosis in human SW-620 cells assessed as viable cells at 0.5 uM measured after 24 hrs by PI/Annexin V staining based flow cytometry assay (reference value: 93.89%); assay type: functional; details: read-out: Activity
RKO [6] = assay: Induction of apoptosis in human RKO cells assessed as early apoptotic cells at 0.5 uM measured after 24 hrs by PI/Annexin V staining based flow cytometry assay (reference value: 2.58%); assay type: functional

In the case of `COc1ccc(S(=O)(=O)Nc2cccnc2-c2ccc(C#N)c(F)c2)cc1`, the Activity (RKO [1]) is reported as “Active”, the Activity (RKO [2]) is reported as 0.03% and the “fold change (FC)” value (SW-620 [3]) is reported as 1.5. For the same compound, the Activity (HUVEC) was “Dose-Dependent Effect”, the Activity (SW-620 [4]) was 6.66% and the viability at 0.5 µM (SW-620 [5]) was 90.2%. The Activity (RKO [6]) was 24.47%.
